Test results published in ChEMBL document CHEMBL1141192 (J Med Chem, 2005).
≈ marks a conversion by molar mass, not a printed value.

Columns and labels:
[1] = molecular target: Adenosine kinase (Homo sapiens, UniProt P55263); assay: Inhibitory activity against recombinant human adenosine kinase
[2] = Solubility in water at pH 7.4
[3] = tested on: Rattus norvegicus; assay: Inhibition of the licking and biting response at 20 mg/kg, po in rat by formalin paw antinociceptive assay; type: functional; details: Sprague-Dawley
In short: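 Screening: fasted male SD rats (105–115 g), three per compound, 20 mg/kg po in 0.1% MC 15 min before 2% formalin (50 μL s.c., right hindpaw). Licking/biting scored 5 s per 30 s; percent inhibition reported for 2nd phase (15–30 min); positive control 5 mg/kg po each run.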

Chain of Adenosine kinase (P55263 whole entry): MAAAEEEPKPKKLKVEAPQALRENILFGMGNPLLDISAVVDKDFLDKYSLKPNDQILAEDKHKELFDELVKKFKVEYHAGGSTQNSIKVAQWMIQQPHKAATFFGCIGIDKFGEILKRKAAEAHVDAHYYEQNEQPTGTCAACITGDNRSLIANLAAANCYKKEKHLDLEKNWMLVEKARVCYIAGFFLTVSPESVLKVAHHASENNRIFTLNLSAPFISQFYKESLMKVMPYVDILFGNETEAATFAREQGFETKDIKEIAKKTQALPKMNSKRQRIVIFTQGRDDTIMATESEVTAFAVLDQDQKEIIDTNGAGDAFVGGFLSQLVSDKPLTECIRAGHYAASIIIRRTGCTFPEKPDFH

IC50 [1] | solubility [2] | SMILES | inhibition in vivo at 20 mg/kg [3]
0.14 µM | 3 µg/mL (≈ 7.84 µM) | CC(C)CNc1ncnc2c1c(-c1ccccc1)cn2[C@@H]1O[C@H](C)[C@@H](O)[C@H]1O | 
0.46 µM | 105 µg/mL (≈ 240 µM) | C[C@H]1O[C@@H](n2cc(-c3ccccc3)c3c(NCC(=O)N(C)C4CC4)ncnc32)[C@H](O)[C@@H]1O | 
2.5 µM |  | C[C@H]1O[C@@H](n2cc(-c3ccccc3)c3c(NCCC(N)=O)ncnc32)[C@H](O)[C@@H]1O | 
0.0002 µM | < 0.05 µg/mL | C[C@H]1O[C@@H](n2cc(-c3ccccc3)c3c(NCC(=O)Nc4ccc(Cl)cc4)ncnc32)[C@H](O)[C@@H]1O | 62%
1.7 µM | 270 µg/mL (≈ 708 µM) | O=C(CNc1ncnc2c1c(-c1ccccc1)cn2COCCO)NC1CC1 | 
0.145 µM | > 1000 µg/mL | C[C@H]1O[C@@H](n2cc(-c3ccccc3)c3c(NCC(=O)NCCCN(C)C)ncnc32)[C@H](O)[C@@H]1O | 22%
0.038 µM | 230 µg/mL (≈ 521 µM) | COCCNC(=O)CNc1ncnc2c1c(-c1ccccc1)cn2[C@@H]1O[C@H](C)[C@@H](O)[C@H]1O | 44%
0.0006 µM |  | O=C(CNc1ncnc2c1c(-c1ccccc1)cn2[C@@H]1OC[C@@H](O)[C@H]1O)Nc1ccccc1 | 37%
0.003 µM | 76 µg/mL (≈ 173 µM) | O=C(CNc1ncnc2c1c(-c1ccccc1)cn2[C@@H]1O[C@H](CO)[C@@H](O)[C@H]1O)NC1CC1 | 21%
0.38 µM | 36 µg/mL (≈ 98.2 µM) | C[C@H]1O[C@@H](n2cc(-c3ccccc3)c3c(NC4CC4)ncnc32)[C@H](O)[C@@H]1O | 
0.0005 µM | 8 µg/mL (≈ 18.2 µM) | C[C@H]1O[C@@H](n2cc(-c3ccccc3)c3c(NC/C(S)=N\C4CC4)ncnc32)[C@H](O)[C@@H]1O | 22%
0.001 µM | 6 µg/mL (≈ 13.3 µM) | C[C@H]1O[C@@H](n2cc(-c3ccccc3)c3c(NCC(=O)NC4CCCC4)ncnc32)[C@H](O)[C@@H]1O | 16%
0.53 µM | 480 µg/mL (≈ 1100 µM) | C[C@H](Nc1ncnc2c1c(-c1ccccc1)cn2[C@@H]1O[C@H](C)[C@@H](O)[C@H]1O)C(=O)NC1CC1 | 
0.04 µM | 140 µg/mL (≈ 340 µM) | CCNC(=O)CNc1ncnc2c1c(-c1ccccc1)cn2[C@@H]1O[C@H](C)[C@@H](O)[C@H]1O | 52%
0.0009 µM | 7 µg/mL (≈ 14.7 µM) | O=C(CNc1ncnc2c1c(-c1ccccc1)nn2[C@@H]1O[C@H](CO)[C@@H](O)[C@H]1O)Nc1ccccc1 | -10%
0.88 µM | 5 µg/mL (≈ 10.6 µM) | C[C@H]1O[C@@H](n2cc(I)c3c(NCC(=O)NC4CC4)ncnc32)[C@H](O)[C@@H]1O | 
0.0008 µM | 240 µg/mL (≈ 604 µM) | CNC(=O)CNc1ncnc2c1c(-c1ccccc1)cn2[C@@H]1O[C@H](C)[C@@H](O)[C@H]1O | 35%
0.004 µM | 7 µg/mL (≈ 15.9 µM) | CC(C)CNC(=O)CNc1ncnc2c1c(-c1ccccc1)cn2[C@@H]1O[C@H](C)[C@@H](O)[C@H]1O | 16%
0.006 µM | 620 µg/mL (≈ 1460 µM) | C[C@H]1O[C@@H](n2nc(-c3ccccc3)c3c(NCC(=O)NC4CC4)ncnc32)[C@H](O)[C@@H]1O | 7%
0.02 µM | 280 µg/mL (≈ 684 µM) | O=C(CNc1ncnc2c1c(-c1ccccc1)cn2[C@@H]1OC[C@@H](O)[C@H]1O)NC1CC1 | 17%
0.01 µM | 370 µg/mL (≈ 840 µM) | O=C(CNc1ncnc2c1c(-c1ccccc1)nn2[C@@H]1O[C@H](CO)[C@@H](O)[C@H]1O)NC1CC1 | 6%

IC50 [1] | solubility [2] | SMILES | inhibition in vivo at 20 mg/kg [3]
0.025 µM | 26 µg/mL (≈ 61.1 µM) | CC(C)NC(=O)CNc1ncnc2c1c(-c1ccccc1)cn2[C@@H]1O[C@H](C)[C@@H](O)[C@H]1O | 74%
0.004 µM |  | CCCOC(=O)Nc1ncnc2c1c(-c1ccccc1)cn2[C@@H]1O[C@H](C)[C@@H](O)[C@H]1O | 
0.0005 µM | < 0.05 µg/mL | C[C@H]1O[C@@H](n2cc(-c3ccccc3)c3c(NCC(=O)Nc4ccccc4)ncnc32)[C@H](O)[C@@H]1O | 62%
0.045 µM | 0.1 µg/mL (≈ 0.263 µM) | C[C@H]1O[C@@H](n2cc(-c3ccccc3)c3c(NCC4CC4)ncnc32)[C@H](O)[C@@H]1O | 
0.002 µM | 750 µg/mL (≈ 1960 µM) | C[C@H]1O[C@@H](n2cc(-c3ccccc3)c3c(NCC(N)=O)ncnc32)[C@H](O)[C@@H]1O | 
0.1 µM | 16 µg/mL (≈ 43.4 µM) | CCCNc1ncnc2c1c(-c1ccccc1)cn2[C@@H]1O[C@H](C)[C@@H](O)[C@H]1O | 
0.005 µM | 535 µg/mL (≈ 1250 µM) | CCONC(=O)CNc1ncnc2c1c(-c1ccccc1)cn2[C@@H]1O[C@H](C)[C@@H](O)[C@H]1O | 0%
 | < 0.05 µg/mL | C[C@H]1O[C@@H](n2cc(-c3ccccc3)c3c(Nc4ccc(F)cc4)ncnc32)[C@H](O)[C@@H]1O | 
0.0013 µM | 17 µg/mL (≈ 38.9 µM) | C[C@H]1O[C@@H](n2cc(-c3ccccc3)c3c(NC(=O)C(=O)NC4CC4)ncnc32)[C@H](O)[C@@H]1O | 17%
0.06 µM | < 0.05 µg/mL | O=C(CNc1ncnc2c1c(-c1ccccc1)cn2COCCO)Nc1ccc(Cl)cc1 | 31%
0.3 µM | > 1000 µg/mL | C[C@H]1O[C@@H](n2cc(-c3ccccc3)c3c(NCC(=O)NCCN(C)C)ncnc32)[C@H](O)[C@@H]1O | 
0.21 µM | > 1000 µg/mL | CCN(CC)CCNC(=O)CNc1ncnc2c1c(-c1ccccc1)cn2[C@@H]1O[C@H](C)[C@@H](O)[C@H]1O | 11%
0.006 µM | 12 µg/mL (≈ 27.4 µM) | C[C@H]1O[C@@H](n2cc(-c3ccccc3)c3c(NCC(=O)NCC4CC4)ncnc32)[C@H](O)[C@@H]1O | 42%
0.016 µM | 650 µg/mL (≈ 1470 µM) | C[C@H]1O[C@@H](n2cc(-c3ccccc3)c3c(NCC(=O)NCCCO)ncnc32)[C@H](O)[C@@H]1O | 4%
> 10 µM |  | O=C(CNc1[nH]cnc2ncc(-c3ccccc3)c1-2)NC1CC1 | 
 | < 0.05 µg/mL | C[C@H]1O[C@@H](n2cc(-c3ccccc3)c3c(Nc4ccccc4)ncnc32)[C@H](O)[C@@H]1O | 
0.002 µM |  | COCCCNC(=O)CNc1ncnc2c1c(-c1ccccc1)cn2[C@@H]1O[C@H](C)[C@@H](O)[C@H]1O | 24%
2.5 µM |  | C[C@@H](Nc1ncnc2c1c(-c1ccccc1)cn2[C@@H]1O[C@H](C)[C@@H](O)[C@H]1O)C(=O)NC1CC1 | 
0.007 µM | 38 µg/mL (≈ 89.3 µM) | CCCNC(=O)CNc1ncnc2c1c(-c1ccccc1)cn2[C@@H]1O[C@H](C)[C@@H](O)[C@H]1O | 41%
0.027 µM | 32 µg/mL (≈ 83.5 µM) | CNC(=O)Nc1ncnc2c1c(-c1ccccc1)cn2[C@@H]1O[C@H](C)[C@@H](O)[C@H]1O | 
0.0013 µM | 44 µg/mL (≈ 101 µM) | C[C@H]1O[C@@H](n2cc(-c3ccccc3)c3c(NCC(=O)NC4CCC4)ncnc32)[C@H](O)[C@@H]1O | 60%
